The source of these data is publication PMC3049929 (Journal of medicinal chemistry, 2008).

The structures appear in SMILES notation. Where two headings read alike, the source gives them in different places.

In data set [1] the test system is P. falciparum 3D7 (chloroquine-sensitive). It counts as cell-based. As to conditions: Plasmodium falciparum, 3D7, Erythrocyte, 48 h, read-out: ED50 (nM) 3D7. A digest of the protocol: (§1)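 Parasites cultured in type A+ human erythrocytes (2% hematocrit) in RPMI-1640 with 20% heat-inactivated type A+ human plasma, under 5% CO2/5% O2/90% N2. Test compound in DMSO added to culture at 0.5% parasitemia and 0.5% hematocrit. Incubated 37 °C for 48 h, then [8-3H]hypoxanthine (0.3 µCi) added for a further 24 h. Cells harvested to filter mats and counted by β-scintillation. Uninfected-erythrocyte background subtracted; DMSO-only wells taken as 100% growth. ED50 from linear regression of incorporation vs concentration.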

Data set [2] concerns PfPFT (P. falciparum protein farnesyltransferase). Nature of the data set: PfPFT [3H] scintillation proximity assay. It counts as biochemical. As to conditions: rat PFT IC50 / PfPFT IC50. (Scintillation proximity formats need no separation of bound from free tracer.)
The next data set concerns the target rat PFT (Rattus norvegicus, UniProt Q02293+Q04631). The experiment in a line: rat PFT [3H] scintillation proximity assay. In kind it is biochemical.
For data set [3], the system named is P. falciparum K1 (chloroquine-resistant, pyrimethamine-resistant). In kind it is cell-based. The following applies: Plasmodium falciparum, K1, Erythrocyte, 48 h, read-out: ED50 (nM) K1. In outline:
as §1

The test system is the same in data set [4]. The following applies: strain K1, infected erythrocytes; previously published data ref 26, 27; cited from earlier work.
The test system of data set [5] is P. falciparum 3D7 (chloroquine-sensitive). The following applies: strain 3D7, infected erythrocytes; previously published data ref 26, 27; cited from earlier work.
Data set [6] concerns the target T1, PfPFT (P. falciparum protein farnesyltransferase) (Plasmodium falciparum, UniProt Q5EI73+Q5EI74). As to conditions: 50 nM inhibitor concentration; previously published data ref 26, 27; cited from earlier work.
For data set [7] the following is noted: incubation with liver microsomes; cited from earlier work.
The target of data set [8] is T1, PfPFT (P. falciparum protein farnesyltransferase). Nature of the data set: PfPFT [3H] scintillation proximity assay. In kind it is biochemical. As to conditions: for inhibition at 0.05 µM: read-out: Inhibition of PfFTase (%) 50 nM; for Inhibition of PfFTase (%) 50 nM: 50 nM inhibitor concentration.

As usually defined, the inhibition is how much of the control response was suppressed.

For the molecule `Cn1cnc(S(=O)(=O)N(CC2CCN(C(=O)OC(C)(C)C)CC2)[C@@H]2CCC[C@@H]2N(Cc2cncn2C)c2ccc(C#N)cc2)c1` (racemic) [6d, (±)-[N-(N-tert-Butoxycarbonylpiperidin-4-ylmethyl)-N-{cis-2-[(4-cyanophenyl)(3-methyl-3H-imidazol-4-ylmethyl)amino]cyclopentyl}]-1-methyl-1H-imidazole-4-sulfonamide], the IC50 in [1] was 3000 nM; at rat PFT, above 1 µM. Moreover, the “Selectivity (ratio of rat to P. falciparum PFT IC50 values)” value in [2] is on record as above 2.9 fold.

Take `Cn1cnc(S(=O)(=O)N(CC2CCN(C(=O)OC(C)(C)C)CC2)[C@H]2CCC[C@@H]2N(Cc2cncn2C)c2ccc(C#N)cc2)c1` (racemic) [7d, (±)-[N-(N-tert-Butoxycarbonylpiperidin-4-ylmethyl)-N-{trans-2-[(4-cyanophenyl)(3-methyl-3H-imidazol-4-ylmethyl)amino]cyclopentyl}]-1-methyl-1H-imidazole-4-sulfonamide]: the IC50 in data set [3] is 600 nM; on rat PFT it was above 1 µM. Further, the “Selectivity (ratio of rat to P. falciparum PFT IC50 values)” value in data set [2] is listed as above 100 fold.

With `Cn1cnc(S(=O)(=O)N(CCN(Cc2cncn2C)c2ccc(C#N)cc2)Cc2ccccc2)c1` [1a], the “ED50 (nM) K1” value in data set [4] was 375 nM. For the same molecule, the “ED50 (nM) 3D7” value in [5] is 349 nM.

On to `Cc1ccccc1CN(CCN(Cc1cncn1C)c1ccc(C#N)cc1)S(=O)(=O)c1cn(C)cn1` [1b], for which the “ED50 (nM) K1” value in [4] is 150 nM. Moreover, the “ED50 (nM) 3D7” value in data set [5] was 93 nM.

For the molecule `Cn1cnc(S(=O)(=O)N(CCN(Cc2cncn2C)c2ccc(C#N)cc2)Cc2ccsc2)c1` [1c], the “ED50 (nM) K1” value in data set [4] is given as 240 nM. Further, in data set [6], the “Inhibition of PfFTase (%) 50 nM” value was 100%. Also, in [5], the “ED50 (nM) 3D7” value was 150 nM.

For the molecule `Cn1cnc(S(=O)(=O)N(CCN(Cc2cncn2C)c2ccc(C#N)cc2)CC2CCN(C(=O)OC(C)(C)C)CC2)c1` [1d], in [7], the metabolic stability entry is given as “limited”. In addition, in data set [4], the “ED50 (nM) K1” value is 54 nM. In data set [5], the “ED50 (nM) 3D7” value is given as 88 nM.

`Cn1cnc(S(=O)(=O)N(CCN(Cc2cncn2C)c2ccc(C#N)cc2)CC2CCN(c3ncccn3)CC2)c1` [1e]: the “ED50 (nM) K1” value in data set [4] is 85 nM. In addition, the “ED50 (nM) 3D7” value in data set [5] is recorded as 130 nM.

For the molecule `Cn1cnc(S(=O)(=O)N(CCCN(Cc2cncn2C)c2ccc(C#N)cc2)CC2CCN(C(=O)OC(C)(C)C)CC2)c1` [2d, [N-(N-tert-Butoxycarbonylpiperidin-4-ylmethyl)-N-3-{(4-cyanophenyl)(3-methyl-3H-imidazol-4-ylmethyl)amino}propyl]-1-methyl-1H-imidazole-4-sulfonamide], the IC50 in [3] came to 190 nM; in [1], 330 nM.

Turning to `Cn1cnc(S(=O)(=O)N(Cc2ccccc2)CC(C)(C)N(Cc2cncn2C)c2ccc(C#N)cc2)c1` [3a, [N-Benzyl-N-{(4-cyanophenyl)(3-methyl-3H-imidazol-4-ylmethyl)amino}-2,2-dimethylethyl]-1-methyl-1H-imidazole-4-sulfonamide], the IC50 was found to be 55 nM in data set [3] and 160 nM in data set [1].

Turning to `Cc1ccccc1CN(CC(C)(C)N(Cc1cncn1C)c1ccc(C#N)cc1)S(=O)(=O)c1cn(C)cn1` [3b, [N-(2-Methylbenzyl)-N-{(4-cyanophenyl)(3-methyl-3H-imidazol-4-ylmethyl)amino}-2,2-dimethylethyl]-1-methyl-1H-imidazole-4-sulfonamide], the IC50 in [3] was 75 nM; in data set [1], 210 nM.

For `Cn1cnc(S(=O)(=O)N(CC2CCN(C(=O)OC(C)(C)C)CC2)CC(C)(C)N(Cc2cncn2C)c2ccc(C#N)cc2)c1` [3d, [N-(N-tert-Butoxycarbonylpiperidin-4-ylmethyl)-N-{(4-cyanophenyl)(3-methyl-3H-imidazol-4-ylmethyl)amino}-2,2-dimethylethyl]-1-methyl-1H-imidazole-4-sulfonamide], the IC50 in data set [3] is 250 nM; in data set [1], 400 nM.

As for `Cn1cnc(S(=O)(=O)N(CC2CCN(c3ncccn3)CC2)CC(C)(C)N(Cc2cncn2C)c2ccc(C#N)cc2)c1` [3e, [N-{N-(2-Pyrimidinyl)-piperidin-4-ylmethyl}-N-{(4-cyanophenyl)(3-methyl-3H-imidazol-4-ylmethyl)amino}-2,2-dimethylethyl]-1-methyl-1H-imidazole-4-sulfonamide], the IC50 in data set [3] came to 75 nM; in data set [1] it was 180 nM.

As to `Cn1cnc(S(=O)(=O)N(CC(=O)N(Cc2cncn2C)c2ccc(C#N)cc2)Cc2ccccc2)c1` [4a, 2-[Benzyl(1-methyl-1H-imidazole-4-sulfonyl)amino]-N-(4-cyanophenyl)-N-(3-methyl-3H-imidazol-4-ylmethyl)acetamide], the inhibition at 0.05 µM in data set [8] was 0%.

Take `Cn1cnc(S(=O)(=O)N(CC(=O)N(Cc2cncn2C)c2ccc(C#N)cc2)CC2CCN(C(=O)OC(C)(C)C)CC2)c1` [4d, 2-[(N-tert-Butoxycarbonylpiperidin-4-ylmethyl)(1-methyl-1H-imidazole-4-sulfonyl)amino]-N-(4-cyanophenyl)-N-(3-methyl-3H-imidazol-4-ylmethyl)acetamide]: the inhibition at 0.05 µM in [8] worked out at 0%.

On to `Cn1cnc(S(=O)(=O)N(CCC(=O)N(Cc2cncn2C)c2ccc(C#N)cc2)Cc2ccccc2)c1` [5a, 3-[Benzyl-(1-methyl-1H-imidazole-4-sulfonyl)amino]-N-(4-cyanophenyl)-N-(3-methyl-3H-imidazol-4-ylmethyl)propanamide], for which the inhibition at 0.05 µM in data set [8] came to 0%.

For the molecule `Cn1cnc(S(=O)(=O)N(CCC(=O)N(Cc2cncn2C)c2ccc(C#N)cc2)CC2CCN(C(=O)OC(C)(C)C)CC2)c1` [5d, 3-[(N-tert-Butoxycarbonylpiperidin-4-ylmethyl)(1-methyl-1H-imidazole-4-sulfonyl)amino]-N-(4-cyanophenyl)-N-(3-methyl-3H-imidazol-4-ylmethyl)propanamide], the inhibition at 0.05 µM in [8] is 0%.

`Cn1cnc(S(=O)(=O)N(CC2CCN(C(=O)OC(C)(C)C)CC2)[C@H]2CC[C@@H](N(Cc3cncn3C)c3ccc(C#N)cc3)CC2)c1` [10d, (±)-[N-(N-tert-Butoxycarbonylpiperidin-4-ylmethyl)-N-{cis-4-[(4-cyanophenyl)(3-methyl-3H-imidazol-4-ylmethyl)amino]cyclohexyl}]-1-methyl-1H-imidazole-4-sulfonamide]: the IC50 in data set [3] was 650 nM. Further, in data set [8], the “Inhibition of PfFTase (%) 50 nM” value is reported as “no inhibitory activity” and the inhibition at 0.05 µM turned out to be 0%.

For the molecule `Cn1cnc(S(=O)(=O)N(CC2CCN(C(=O)OC(C)(C)C)CC2)[C@H]2CC[C@H](N(Cc3cncn3C)c3ccc(C#N)cc3)CC2)c1` [11d, (±)-[N-(N-tert-Butoxycarbonylpiperidin-4-ylmethyl)-N-{trans-4-[(4-cyanophenyl)(3-methyl-3H-imidazol-4-ylmethyl)amino]cyclohexyl}]-1-methyl-1H-imidazole-4-sulfonamide], the IC50 in data set [3] was 1200 nM. Besides, in data set [8], the “Inhibition of PfFTase (%) 50 nM” value is recorded as “no inhibitory activity” and the inhibition at 0.05 µM amounted to 0%.
